Experimental data collected from several papers.
Lines come from different studies, so protocols differ.
Target: Cyclin-dependent kinase 17 (CDK17, Homo sapiens, UniProt Q00537)

CNC(=O)[C@@H]1CC[C@@H](n2c(-c3ccc4cnccc4c3)nc3ccc(C(=O)NCc4cccc(C(N)=O)c4)cc32)C1
remaining binding (binding; competition with immobilised ligand; 1 µM): 93%

C[C@H](NC(=O)c1cnc2n1[C@](C)(Cc1ccc(C#N)cc1)C(=O)N2c1cc(Cl)c(F)c(Cl)c1)C(=O)NC1(c2ccccn2)CC1
remaining binding (cell-free assay; competition with immobilised ligand; 1 µM): 100%

COc1ncc2cc3ccccc3nc2c1C#N
remaining binding (cell-free assay; competition with immobilised ligand; 5 µM): 100%

O=C(NCC1CCOCC1)c1n[nH]cc1NC(=O)c1c(F)cccc1F
remaining binding (binding; competition with immobilised ligand; 1 µM): 66%

CN1CCN(c2cnc3c(C4CCN(C(=O)c5ccc(OC(F)(F)F)cc5N)CC4)ncnc3c2)CC1
remaining binding (cell-free assay; competition with immobilised ligand; 1 µM): 93%

N[C@@H]1CCN(c2nccc(-c3cnn4ncccc34)n2)C1
remaining binding (binding; 1 µM): 100%

O=C(c1ccc(Nc2ncc(Cl)c(-c3cc4ccccc4s3)n2)cc1)N1CCC(N2CCCC2)CC1
remaining binding (binding; competition with immobilised ligand; 1 µM): 0%

COc1cccc(CNC(=O)c2nc3scc(COCc4ccc(C(=O)O)cc4)c3c(=O)[nH]2)c1
remaining binding (cell-free assay; competition with immobilised ligand; 1 µM): 87.8%

CN(c1nccc(-c2cnn3ncccc23)n1)C1CC1
remaining binding (binding; 1 µM): 100%

COc1cnc(Nc2cccc(S(N)(=O)=O)c2)nc1N1CCN(c2ccccc2)C(=O)C1
remaining binding (binding; competition with immobilised ligand; 1 µM): 100%

CN(C)c1nccc(-c2cnn3ncccc23)n1
remaining binding (binding; 1 µM): 100%

O=C(NCCCN1CCOCC1)c1ccc(Nc2nccc(-c3cc4ccccc4s3)n2)cc1
remaining binding (binding; competition with immobilised ligand; 1 µM): 63%

C[C@H]1CCN(c2nccc(-c3cnn4ncccc34)n2)C1
remaining binding (binding; 1 µM): 0%

CN(C)C(=O)Cn1cc(-c2nc(C3(c4ccc(-c5cnc(N)nc5)cc4)CC3)no2)cn1
remaining binding (cell-free assay; competition with immobilised ligand; 1 µM): 100%

O=C(c1ccc(Nc2ncc(Cl)c(-c3ccc(Cl)s3)n2)cc1)N1CCC(N2CCCC2)CC1
remaining binding (binding; competition with immobilised ligand; 1 µM): 1.8%

Cc1noc([C@H]2C[C@@H](c3ccc(C(F)(F)F)cc3)CN(C(=O)N3CCS(=O)(=O)C3)C2)n1
remaining binding (cell-free assay; competition with immobilised ligand; 1 µM): 100%

COc1ccnn2ncc(-c3ccnc(N(C)C)n3)c12
remaining binding (binding; 1 µM): 100%

c1cncc(-c2cccc(Nc3nccc(NC4CCCCC4)n3)c2)c1
remaining binding (binding; competition with immobilised ligand; 10 µM): 72%

c1cnn2ncc(-c3ccnc(N4CCC45COC5)n3)c2c1
remaining binding (binding; 1 µM): 87%

CC1=C(C#N)[C@@H](c2ccc3[nH]nc(C)c3c2)C(C#N)=C(c2ccc(Cl)cc2)N1
remaining binding (cell-free assay; competition with immobilised ligand; 1 µM): 87.2%
